Measurements from ChEMBL document CHEMBL1833955, “Optimization of (arylpiperazinylbutyl)oxindoles exhibiting selective 5-HT₇ receptor antagonist activity” (J Med Chem, 2011).

Experiments:
[1] = molecular target: 5-hydroxytryptamine receptor 7 (Homo sapiens, UniProt P34969); assay: Displacement of [3H]CT from human 5-HT7 receptor expressed in CHO cells by scintillation spectrometry; assay type: cell-based
Procedure, shortened: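 Cloned human 5-HT7 receptor from CHO cells, run under the supplier's recommended conditions with [3H]CT. Nonspecific binding with 25 μM clozapine. Ended by GF/C filtration, then scintillation counting. Ki taken from two nine-concentration displacement curves run in triplicate, single-site fit.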

[2] = molecular target: T1, 5-hydroxytryptamine receptor 1A (Rattus norvegicus, UniProt P19327); assay: Displacement of [3H]8-OH-DPAT from 5-HT1A receptor in rat frontal cortex membrane after 45 mins by scintillation counting; assay type: cell membranes
T1 sequence (P19327 whole entry): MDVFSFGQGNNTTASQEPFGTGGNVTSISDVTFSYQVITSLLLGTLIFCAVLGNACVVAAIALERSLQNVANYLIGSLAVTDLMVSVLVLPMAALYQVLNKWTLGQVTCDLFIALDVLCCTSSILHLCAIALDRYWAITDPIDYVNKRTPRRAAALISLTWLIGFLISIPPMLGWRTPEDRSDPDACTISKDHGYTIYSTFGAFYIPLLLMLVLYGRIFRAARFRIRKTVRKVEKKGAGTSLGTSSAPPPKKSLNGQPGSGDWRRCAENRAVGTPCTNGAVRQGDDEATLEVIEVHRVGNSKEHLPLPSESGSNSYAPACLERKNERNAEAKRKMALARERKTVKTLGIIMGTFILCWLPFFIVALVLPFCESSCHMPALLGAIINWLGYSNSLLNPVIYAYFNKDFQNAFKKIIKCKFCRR
Procedure, shortened: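 Membranes from adult rat frontal cortex, prepared in 50 mM Tris-HCl pH 7.7 with washes and a 37 °C preincubation. Incubation buffer: 6.66 mM CaCl2, 16.66 μM pargyline, 0.166% ascorbic acid. Ligand 1.5 nM [3H]8-OH-DPAT; 10 μM 5-HT defines nonspecific binding. 45 min at 25 °C, GF/B filtration, scintillation counting. Triplicates; Ki from two nine-point curves, single-site fit.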

[3] = molecular target: Adrenergic receptor alpha-1 (Rattus norvegicus) (UniProt P15823+P23944+P43140); assay: Displacement of [3H]prazosin from alpha1-adrenergic receptor in rat frontal cortex membrane at 10^-7 M after 45 mins by scintillation spectrometry; assay type: cell membranes
Sequence of Adrenergic receptor alpha-1 (Rattus norvegicus) (P15823 whole entry, looked up): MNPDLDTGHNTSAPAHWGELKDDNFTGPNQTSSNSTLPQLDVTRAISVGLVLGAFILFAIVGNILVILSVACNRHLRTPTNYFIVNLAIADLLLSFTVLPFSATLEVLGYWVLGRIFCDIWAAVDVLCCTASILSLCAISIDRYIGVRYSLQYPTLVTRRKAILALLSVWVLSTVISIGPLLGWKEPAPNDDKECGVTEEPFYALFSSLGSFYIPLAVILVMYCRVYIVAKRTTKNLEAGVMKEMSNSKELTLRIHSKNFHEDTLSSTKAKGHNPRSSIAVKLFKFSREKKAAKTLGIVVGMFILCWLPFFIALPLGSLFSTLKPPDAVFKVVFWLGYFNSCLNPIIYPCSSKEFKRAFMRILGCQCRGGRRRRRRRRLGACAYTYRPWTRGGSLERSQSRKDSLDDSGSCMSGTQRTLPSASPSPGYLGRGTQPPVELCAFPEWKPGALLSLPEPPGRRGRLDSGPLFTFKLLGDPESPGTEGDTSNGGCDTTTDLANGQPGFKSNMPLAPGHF
Sequence of Adrenergic receptor alpha-1 (Rattus norvegicus) (P23944 whole entry, looked up): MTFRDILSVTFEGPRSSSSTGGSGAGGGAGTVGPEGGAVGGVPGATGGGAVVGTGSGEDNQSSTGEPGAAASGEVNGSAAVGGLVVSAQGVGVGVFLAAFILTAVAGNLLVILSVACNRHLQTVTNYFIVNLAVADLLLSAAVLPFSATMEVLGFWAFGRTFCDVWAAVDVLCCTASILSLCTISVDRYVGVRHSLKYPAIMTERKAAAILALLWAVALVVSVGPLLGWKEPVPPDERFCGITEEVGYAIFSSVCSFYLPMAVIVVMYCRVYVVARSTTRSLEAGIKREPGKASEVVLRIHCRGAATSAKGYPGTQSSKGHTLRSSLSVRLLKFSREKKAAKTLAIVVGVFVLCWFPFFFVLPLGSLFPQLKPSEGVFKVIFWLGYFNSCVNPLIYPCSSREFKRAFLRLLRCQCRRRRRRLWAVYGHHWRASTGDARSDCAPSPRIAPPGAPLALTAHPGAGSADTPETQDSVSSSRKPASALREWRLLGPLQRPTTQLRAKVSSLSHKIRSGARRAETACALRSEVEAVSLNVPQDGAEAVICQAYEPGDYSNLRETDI
Sequence of Adrenergic receptor alpha-1 (Rattus norvegicus) (P43140 whole entry, looked up): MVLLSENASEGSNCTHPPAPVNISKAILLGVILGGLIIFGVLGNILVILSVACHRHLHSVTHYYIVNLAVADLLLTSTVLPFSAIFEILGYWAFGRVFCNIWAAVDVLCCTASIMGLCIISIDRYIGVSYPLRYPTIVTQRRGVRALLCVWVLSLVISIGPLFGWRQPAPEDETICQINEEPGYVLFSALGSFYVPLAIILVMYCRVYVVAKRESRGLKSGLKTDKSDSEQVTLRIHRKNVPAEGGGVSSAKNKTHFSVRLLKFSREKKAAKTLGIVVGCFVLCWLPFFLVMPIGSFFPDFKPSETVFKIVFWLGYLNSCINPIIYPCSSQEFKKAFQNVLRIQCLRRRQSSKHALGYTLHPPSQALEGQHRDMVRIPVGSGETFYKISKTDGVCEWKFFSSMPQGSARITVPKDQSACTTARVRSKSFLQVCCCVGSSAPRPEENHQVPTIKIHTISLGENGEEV
Procedure, shortened: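 Rat frontal cortex membranes (tissue frozen on dry ice, homogenized in 50 mM Tris-HCl pH 7.7, washed by repeated 40 000 g spins at 4 °C) incubated with 0.6 nM [3H]prazosin, 45 min at 25 °C, triplicates; nonspecific binding with 10 μM prazosin. Filtration over GF/B filters presoaked in 0.05% polyethylenimine, scintillation counting; single test concentration 10^-7 M.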

Sequence of 5-hydroxytryptamine receptor 7 (P34969 whole entry): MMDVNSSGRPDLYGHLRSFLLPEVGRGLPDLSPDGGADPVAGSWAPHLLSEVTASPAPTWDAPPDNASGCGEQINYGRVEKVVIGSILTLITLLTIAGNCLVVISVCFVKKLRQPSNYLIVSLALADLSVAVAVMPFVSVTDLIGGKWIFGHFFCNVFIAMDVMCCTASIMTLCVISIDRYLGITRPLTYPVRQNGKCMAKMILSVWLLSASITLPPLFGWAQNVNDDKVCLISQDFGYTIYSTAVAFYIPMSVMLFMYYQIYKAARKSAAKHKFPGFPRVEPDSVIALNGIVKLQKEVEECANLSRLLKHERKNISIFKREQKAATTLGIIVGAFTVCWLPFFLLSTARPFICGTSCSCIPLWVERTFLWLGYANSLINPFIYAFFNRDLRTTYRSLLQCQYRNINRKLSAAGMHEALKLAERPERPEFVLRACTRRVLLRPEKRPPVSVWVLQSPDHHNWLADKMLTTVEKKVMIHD

Compound `O=C1Nc2ccc(F)cc2C1CCCCN1CC=C(c2cccc(C(F)(F)F)c2)CC1` (stereo not drawn) has a Ki [1] of 40 nM, a Ki [2] of 55 nM and an inhibition [3] of 11%.
